Measurements as given in ChEMBL document CHEMBL1157465, “Design, synthesis, and biological evaluation of novel 3-aryl-4-(1H-indole-3yl)-1,5-dihydro-2H-pyrrole-2-ones as vascular endothelial growth factor receptor (VEGF-R) inhibitors” (J Med Chem, 2008).

How the values were obtained:
[1] = target: T1, Receptor-type tyrosine-protein kinase FLT3 (Homo sapiens, UniProt P36888); assay: Inhibition of human recombinant FLT3
T1 sequence (P36888 whole entry): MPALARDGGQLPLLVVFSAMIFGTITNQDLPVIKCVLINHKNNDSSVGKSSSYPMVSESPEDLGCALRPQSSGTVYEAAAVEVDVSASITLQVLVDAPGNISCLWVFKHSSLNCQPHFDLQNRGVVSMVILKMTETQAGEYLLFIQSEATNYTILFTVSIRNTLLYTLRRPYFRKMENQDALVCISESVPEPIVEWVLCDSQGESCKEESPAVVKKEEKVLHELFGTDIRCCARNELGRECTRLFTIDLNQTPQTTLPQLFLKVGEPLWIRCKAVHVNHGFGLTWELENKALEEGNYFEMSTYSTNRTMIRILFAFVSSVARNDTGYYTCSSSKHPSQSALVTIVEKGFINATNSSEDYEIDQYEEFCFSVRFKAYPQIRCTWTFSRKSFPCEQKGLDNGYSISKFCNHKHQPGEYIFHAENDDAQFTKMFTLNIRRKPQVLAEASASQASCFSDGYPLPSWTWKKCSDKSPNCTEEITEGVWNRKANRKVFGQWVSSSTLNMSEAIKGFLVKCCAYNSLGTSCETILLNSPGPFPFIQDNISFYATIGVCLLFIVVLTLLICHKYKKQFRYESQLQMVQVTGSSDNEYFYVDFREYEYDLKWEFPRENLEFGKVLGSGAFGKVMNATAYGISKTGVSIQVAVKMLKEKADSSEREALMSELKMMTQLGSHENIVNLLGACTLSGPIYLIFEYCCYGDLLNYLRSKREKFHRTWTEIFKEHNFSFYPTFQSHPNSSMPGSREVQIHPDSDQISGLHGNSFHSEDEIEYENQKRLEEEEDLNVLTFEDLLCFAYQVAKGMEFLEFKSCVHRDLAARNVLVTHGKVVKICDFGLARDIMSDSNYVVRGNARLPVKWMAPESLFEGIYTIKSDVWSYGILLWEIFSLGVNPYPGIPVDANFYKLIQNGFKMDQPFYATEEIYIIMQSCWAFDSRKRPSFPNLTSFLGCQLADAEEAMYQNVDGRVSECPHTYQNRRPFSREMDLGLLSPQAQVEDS
Method in brief: (§1)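 Human kinases expressed in Sf9 cells via baculovirus as GST or His fusions and affinity purified. 33PanQinase assay in 60 mM HEPES-NaOH pH 7.5, 3 mM MgCl2, 3 mM MnCl2, 3 µM orthovanadate, 1.2 mM DTT, 1 µM [γ-33P]ATP, 1% DMSO; 30 °C, 80 min. Substrates: poly(Glu,Tyr) 4:1 for ERBB2, IGF1-R and SRC; poly(Ala,Glu,Lys,Tyr) 6:2:5:1 for FLT3. IC50 from 10 concentrations by scintillation counting.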

[2] = target: Vascular endothelial growth factor receptor 3 (Homo sapiens, UniProt P35916); assay: Inhibition of human recombinant VEGFR3
Chain of Vascular endothelial growth factor receptor 3 (P35916 whole entry, the tested form may be a part): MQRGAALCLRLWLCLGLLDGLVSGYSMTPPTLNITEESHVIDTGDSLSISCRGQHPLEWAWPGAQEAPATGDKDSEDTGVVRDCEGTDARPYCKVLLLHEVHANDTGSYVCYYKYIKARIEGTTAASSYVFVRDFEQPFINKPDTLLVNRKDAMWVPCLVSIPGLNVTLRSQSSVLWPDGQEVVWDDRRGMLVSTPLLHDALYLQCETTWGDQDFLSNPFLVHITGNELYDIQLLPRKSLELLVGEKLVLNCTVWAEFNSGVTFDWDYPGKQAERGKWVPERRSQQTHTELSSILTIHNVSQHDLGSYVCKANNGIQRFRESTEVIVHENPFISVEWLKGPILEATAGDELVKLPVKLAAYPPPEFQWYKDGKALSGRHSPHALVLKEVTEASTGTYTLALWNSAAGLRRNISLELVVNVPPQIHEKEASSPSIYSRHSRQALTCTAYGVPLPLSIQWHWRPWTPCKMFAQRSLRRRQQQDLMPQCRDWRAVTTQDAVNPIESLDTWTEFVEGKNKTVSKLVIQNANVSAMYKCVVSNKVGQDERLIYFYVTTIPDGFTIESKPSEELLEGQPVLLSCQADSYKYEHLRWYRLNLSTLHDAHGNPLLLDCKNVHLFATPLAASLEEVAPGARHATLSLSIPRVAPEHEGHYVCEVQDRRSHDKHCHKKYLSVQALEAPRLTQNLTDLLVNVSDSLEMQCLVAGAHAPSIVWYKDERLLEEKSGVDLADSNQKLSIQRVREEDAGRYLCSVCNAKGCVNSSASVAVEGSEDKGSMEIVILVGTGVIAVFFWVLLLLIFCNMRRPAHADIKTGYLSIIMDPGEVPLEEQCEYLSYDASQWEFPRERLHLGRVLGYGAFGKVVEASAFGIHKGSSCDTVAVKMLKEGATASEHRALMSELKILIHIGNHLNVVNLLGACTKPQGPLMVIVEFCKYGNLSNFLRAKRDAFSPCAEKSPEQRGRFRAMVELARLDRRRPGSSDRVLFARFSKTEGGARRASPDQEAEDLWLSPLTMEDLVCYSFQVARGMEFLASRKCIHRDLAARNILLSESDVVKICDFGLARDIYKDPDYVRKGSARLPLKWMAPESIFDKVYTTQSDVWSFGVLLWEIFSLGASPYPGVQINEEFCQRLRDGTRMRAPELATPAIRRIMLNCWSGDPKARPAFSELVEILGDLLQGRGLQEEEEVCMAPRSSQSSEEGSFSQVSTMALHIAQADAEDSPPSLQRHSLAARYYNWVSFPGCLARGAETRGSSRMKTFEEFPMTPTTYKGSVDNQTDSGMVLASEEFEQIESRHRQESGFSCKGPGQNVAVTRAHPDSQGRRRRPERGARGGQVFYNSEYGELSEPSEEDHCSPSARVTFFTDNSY
Method in brief: (§2)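 Recombinant human tyrosine kinases (EPHB4, TIE2, VEGF-R2, VEGF-R3), expressed in Sf9 insect cells as GST- or His-fusions, with poly(Glu,Tyr) 4:1 as substrate. Conditions: 1 µM [γ-33P]ATP, pH 7.5 HEPES buffer with Mg/Mn, DTT and vanadate, 30 °C for 80 min, 1% DMSO. Ten concentrations were tested and IC50 came from scintillation counting of incorporated 33P.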

[3] = target: Vascular endothelial growth factor receptor 2 (Homo sapiens, UniProt P35968); assay: Inhibition of human recombinant VEGFR2; method in brief: as §2
Chain of Vascular endothelial growth factor receptor 2 (P35968 whole entry): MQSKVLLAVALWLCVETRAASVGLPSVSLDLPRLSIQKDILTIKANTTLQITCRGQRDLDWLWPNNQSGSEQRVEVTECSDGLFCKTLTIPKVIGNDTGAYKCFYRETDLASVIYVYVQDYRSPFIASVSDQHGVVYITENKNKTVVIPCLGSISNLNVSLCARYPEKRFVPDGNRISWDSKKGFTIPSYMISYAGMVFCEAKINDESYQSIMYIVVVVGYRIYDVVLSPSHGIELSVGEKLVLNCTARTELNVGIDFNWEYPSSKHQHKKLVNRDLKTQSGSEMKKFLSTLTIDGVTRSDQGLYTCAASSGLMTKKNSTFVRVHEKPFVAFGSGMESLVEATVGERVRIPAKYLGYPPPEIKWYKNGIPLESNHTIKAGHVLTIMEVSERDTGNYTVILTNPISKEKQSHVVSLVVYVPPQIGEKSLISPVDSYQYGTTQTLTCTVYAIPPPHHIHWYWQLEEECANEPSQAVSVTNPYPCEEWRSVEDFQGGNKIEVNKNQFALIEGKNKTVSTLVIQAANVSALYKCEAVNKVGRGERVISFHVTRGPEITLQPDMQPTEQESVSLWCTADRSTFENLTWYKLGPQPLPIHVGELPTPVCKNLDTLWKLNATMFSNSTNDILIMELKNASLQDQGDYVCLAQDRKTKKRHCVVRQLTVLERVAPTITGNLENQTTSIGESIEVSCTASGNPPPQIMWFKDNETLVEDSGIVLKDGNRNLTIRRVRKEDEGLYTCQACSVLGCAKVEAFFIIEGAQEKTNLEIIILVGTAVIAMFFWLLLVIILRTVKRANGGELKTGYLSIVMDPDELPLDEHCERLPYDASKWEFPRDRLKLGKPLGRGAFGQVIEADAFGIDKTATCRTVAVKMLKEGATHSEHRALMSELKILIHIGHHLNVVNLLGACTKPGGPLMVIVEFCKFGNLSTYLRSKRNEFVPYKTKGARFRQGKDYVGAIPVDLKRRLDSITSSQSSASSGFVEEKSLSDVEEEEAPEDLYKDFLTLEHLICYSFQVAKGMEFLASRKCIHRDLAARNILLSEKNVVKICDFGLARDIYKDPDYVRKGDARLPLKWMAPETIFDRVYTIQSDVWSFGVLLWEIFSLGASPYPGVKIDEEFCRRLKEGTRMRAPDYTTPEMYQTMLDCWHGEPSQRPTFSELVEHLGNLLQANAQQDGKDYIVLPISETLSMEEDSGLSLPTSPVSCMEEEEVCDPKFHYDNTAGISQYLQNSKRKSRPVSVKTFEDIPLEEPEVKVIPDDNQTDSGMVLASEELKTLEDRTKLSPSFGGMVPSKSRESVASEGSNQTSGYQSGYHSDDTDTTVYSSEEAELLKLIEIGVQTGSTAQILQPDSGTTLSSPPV

[4] = target: T2, Serine/threonine-protein kinase PLK4 (Homo sapiens, UniProt O00444); assay: Inhibition of human recombinant SAK
T2 sequence (O00444 whole entry): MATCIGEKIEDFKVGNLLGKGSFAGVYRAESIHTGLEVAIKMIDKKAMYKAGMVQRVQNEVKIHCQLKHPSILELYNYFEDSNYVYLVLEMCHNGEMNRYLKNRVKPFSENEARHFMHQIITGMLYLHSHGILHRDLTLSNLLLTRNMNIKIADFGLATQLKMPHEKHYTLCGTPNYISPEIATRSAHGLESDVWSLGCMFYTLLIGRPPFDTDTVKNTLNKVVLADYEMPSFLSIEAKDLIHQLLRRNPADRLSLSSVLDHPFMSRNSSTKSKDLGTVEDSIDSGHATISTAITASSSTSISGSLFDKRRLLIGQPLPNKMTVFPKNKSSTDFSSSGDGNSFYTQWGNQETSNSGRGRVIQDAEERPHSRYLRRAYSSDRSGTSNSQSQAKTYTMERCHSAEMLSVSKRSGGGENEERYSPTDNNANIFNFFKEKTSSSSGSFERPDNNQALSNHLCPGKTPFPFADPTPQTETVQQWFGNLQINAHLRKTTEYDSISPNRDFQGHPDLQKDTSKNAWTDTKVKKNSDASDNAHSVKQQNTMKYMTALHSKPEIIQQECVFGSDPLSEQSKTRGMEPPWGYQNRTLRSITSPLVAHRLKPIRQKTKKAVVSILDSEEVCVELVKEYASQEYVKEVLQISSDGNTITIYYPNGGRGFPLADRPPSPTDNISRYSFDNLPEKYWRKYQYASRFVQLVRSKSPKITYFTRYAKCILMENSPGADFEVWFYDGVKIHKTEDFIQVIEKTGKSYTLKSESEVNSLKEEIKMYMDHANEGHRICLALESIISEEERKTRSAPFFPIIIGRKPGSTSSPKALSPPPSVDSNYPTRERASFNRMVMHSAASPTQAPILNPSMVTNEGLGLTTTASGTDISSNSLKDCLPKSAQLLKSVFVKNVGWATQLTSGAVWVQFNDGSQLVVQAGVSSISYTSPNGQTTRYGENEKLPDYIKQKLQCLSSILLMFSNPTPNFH
Method in brief: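 Human kinase expressed from cDNA in Sf9 cells (baculovirus) as GST- or His-tagged protein, affinity-purified. 10 compound concentrations, 1% DMSO final, 30 °C for 80 min. Stopped with H₃PO₄, 33P incorporation counted, IC50 derived.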

[5] = target: Focal adhesion kinase 1 (Homo sapiens, UniProt Q05397); assay: Inhibition of human recombinant FAK
Chain of Focal adhesion kinase 1 (Q05397 whole entry): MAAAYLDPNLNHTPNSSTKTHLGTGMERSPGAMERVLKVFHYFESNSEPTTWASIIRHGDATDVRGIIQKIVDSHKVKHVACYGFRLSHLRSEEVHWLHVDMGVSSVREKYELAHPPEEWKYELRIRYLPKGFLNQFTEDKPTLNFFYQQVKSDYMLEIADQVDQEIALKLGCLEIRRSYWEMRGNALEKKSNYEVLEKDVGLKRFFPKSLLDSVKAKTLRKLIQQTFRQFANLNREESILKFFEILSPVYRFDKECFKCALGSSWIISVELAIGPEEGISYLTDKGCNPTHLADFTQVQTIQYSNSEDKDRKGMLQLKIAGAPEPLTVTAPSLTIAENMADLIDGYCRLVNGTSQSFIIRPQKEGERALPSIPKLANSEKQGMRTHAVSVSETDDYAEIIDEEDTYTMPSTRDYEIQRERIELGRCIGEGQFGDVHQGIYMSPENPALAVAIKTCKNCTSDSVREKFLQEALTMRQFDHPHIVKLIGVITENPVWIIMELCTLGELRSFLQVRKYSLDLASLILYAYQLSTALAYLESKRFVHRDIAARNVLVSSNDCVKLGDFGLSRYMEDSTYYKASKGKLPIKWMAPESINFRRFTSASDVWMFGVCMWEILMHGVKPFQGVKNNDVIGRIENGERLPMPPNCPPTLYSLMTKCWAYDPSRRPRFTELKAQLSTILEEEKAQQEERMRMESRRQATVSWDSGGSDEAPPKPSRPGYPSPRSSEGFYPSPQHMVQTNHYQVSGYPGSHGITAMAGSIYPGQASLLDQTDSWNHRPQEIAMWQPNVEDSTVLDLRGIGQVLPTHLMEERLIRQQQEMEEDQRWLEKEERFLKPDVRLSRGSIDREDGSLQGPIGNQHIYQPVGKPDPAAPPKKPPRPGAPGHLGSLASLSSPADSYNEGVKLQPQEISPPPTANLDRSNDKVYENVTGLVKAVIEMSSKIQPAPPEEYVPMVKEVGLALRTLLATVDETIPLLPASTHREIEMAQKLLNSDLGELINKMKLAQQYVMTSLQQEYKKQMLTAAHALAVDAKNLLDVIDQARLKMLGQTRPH

[6] = target: Proto-oncogene tyrosine-protein kinase Src (Homo sapiens, UniProt P12931); assay: Inhibition of human recombinant SRC; method in brief: as §1
Chain of Proto-oncogene tyrosine-protein kinase Src (P12931 2-536 limits assumed): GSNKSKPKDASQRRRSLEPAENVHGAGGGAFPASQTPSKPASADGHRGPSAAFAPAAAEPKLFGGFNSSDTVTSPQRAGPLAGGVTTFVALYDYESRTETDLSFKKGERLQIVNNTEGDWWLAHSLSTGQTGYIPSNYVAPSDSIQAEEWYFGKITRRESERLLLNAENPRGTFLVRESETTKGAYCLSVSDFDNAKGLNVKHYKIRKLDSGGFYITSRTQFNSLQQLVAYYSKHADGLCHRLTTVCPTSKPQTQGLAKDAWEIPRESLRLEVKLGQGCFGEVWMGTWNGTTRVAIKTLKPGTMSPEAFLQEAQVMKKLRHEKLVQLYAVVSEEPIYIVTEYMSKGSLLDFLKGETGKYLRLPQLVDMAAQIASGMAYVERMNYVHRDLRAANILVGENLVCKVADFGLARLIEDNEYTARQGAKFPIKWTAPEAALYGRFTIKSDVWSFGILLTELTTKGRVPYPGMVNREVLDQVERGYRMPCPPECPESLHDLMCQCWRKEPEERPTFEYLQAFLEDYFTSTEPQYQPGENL

[7] = target: T3, Aurora kinase A (Homo sapiens, UniProt O14965); assay: Inhibition of human recombinant Aurora A
T3 sequence (O14965 whole entry): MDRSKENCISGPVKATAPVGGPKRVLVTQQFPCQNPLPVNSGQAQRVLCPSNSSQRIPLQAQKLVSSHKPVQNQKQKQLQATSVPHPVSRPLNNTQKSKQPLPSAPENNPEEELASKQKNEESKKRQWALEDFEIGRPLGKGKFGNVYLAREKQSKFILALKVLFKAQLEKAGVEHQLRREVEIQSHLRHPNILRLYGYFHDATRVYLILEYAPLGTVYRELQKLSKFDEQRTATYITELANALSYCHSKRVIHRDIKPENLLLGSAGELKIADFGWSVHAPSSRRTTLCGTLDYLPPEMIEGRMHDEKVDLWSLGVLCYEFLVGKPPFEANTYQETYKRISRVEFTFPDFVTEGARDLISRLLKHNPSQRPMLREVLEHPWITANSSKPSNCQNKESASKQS
Method in brief: (§3)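 Aurora-A or Aurora-B, human cDNA expressed in Sf9 cells as tagged recombinant protein, phosphorylating Tetra(LRRWSLG). Reactions used 60 mM HEPES pH 7.5, Mg2+/Mn2+ (3 mM each), 1.2 mM DTT, vanadate and 1 µM [γ-33P]ATP, ran 80 min at 30 °C and were stopped with 2% H3PO4.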

[8] = target: Angiopoietin-1 receptor (Homo sapiens, UniProt Q02763); assay: Inhibition of human recombinant TIE2; method in brief: as §2
[9] = species on record: Homo sapiens; assay: Antiangiogenic activity in VEGF-induced HLMEC assessed as sprouts per bead at 1.3 uM after 24 hrs by sprouting assay; assay type: functional
Method in brief: (§4)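 HLMEC seeded on cytodex-3 microcarrier beads and embedded in 3D fibrinogen gel with 20 ng/mL VEGF plus compound at a final 1.3 or 2.6 µM (from 1 mM DMSO stock). Gel polymerised with 0.65 U/mL thrombin and overlaid with MCDB131, 5% FCS, 5% human serum and 200 U/mL Trasylol. Negative control: gel without growth factors. After 24 h, fixed in 1% PFA; sprouts per 50 beads counted microscopically. Triplicates per condition, n = 9 experiments.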

[10] = species on record: Homo sapiens; assay: Antiangiogenic activity in VEGF-induced HLMEC assessed as number of sprouts per bead at 2.6 uM after 24 hrs by sprouting assay; assay type: functional; method in brief: as §4
[11] = species on record: Homo sapiens; assay: Induction of apoptosis in HDMEC assessed as cleaved caspase 3 at 1.3 uM after 24 hrs; assay type: functional
Method in brief: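 HDMEC incubated 24 h with compound. Adherent cells and supernatant harvested together, stained with an antibody to cleaved caspase-3, and analysed by FACS as percent apoptotic cells. Three independent repeats.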

[12] = target: Receptor tyrosine-protein kinase erbB-2 (Homo sapiens, UniProt P04626); assay: Inhibition of human recombinant ERBB2; method in brief: as §1
[13] = target: Mitogen-activated protein kinase kinase kinase 8 (Homo sapiens, UniProt P41279); assay: Inhibition of human recombinant COT
Method in brief: (§5)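 Human kinases expressed in Sf9 cells by baculovirus as GST or His fusions and affinity purified. Radiometric 33PanQinase assay: 60 mM HEPES-NaOH pH 7.5, 3 mM MgCl2, 3 mM MnCl2, 3 µM orthovanadate, 1.2 mM DTT, 1 µM [γ-33P]ATP, 50-400 ng enzyme, 1% DMSO; 30 °C, 80 min. Substrates: B-Raf-VE, MEK1 KM; CDK2/CycA, histone H1; CK2-A1, casein; COT, autophosphorylation. IC50 from 10 concentrations; 33Pi incorporation by scintillation.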

[14] = target: Cyclin-dependent kinase 2 (Homo sapiens, UniProt P24941); assay: Inhibition of human recombinant CDK2/cyclin A; method in brief: as §5
[15] = target: Cyclin-dependent kinase 4/cyclin D1 (Homo sapiens, UniProt P11802); assay: Inhibition of human recombinant CDK4/cyclin D1; assay type: protein-complex assay
Method in brief: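 CDK4/CycD1 (human, baculovirus/Sf9, affinity-purified) with Rb-CTF as substrate. The radiometric FlashPlate assay held 1 µM [γ-33P]ATP in HEPES-NaOH pH 7.5 with 3 mM MgCl2 and 3 mM MnCl2.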

[16] = target: Aurora kinase B (Homo sapiens, UniProt Q96GD4); assay: Inhibition of human recombinant Aurora B; method in brief: as §3
Chain of Aurora kinase B (Q96GD4 whole entry): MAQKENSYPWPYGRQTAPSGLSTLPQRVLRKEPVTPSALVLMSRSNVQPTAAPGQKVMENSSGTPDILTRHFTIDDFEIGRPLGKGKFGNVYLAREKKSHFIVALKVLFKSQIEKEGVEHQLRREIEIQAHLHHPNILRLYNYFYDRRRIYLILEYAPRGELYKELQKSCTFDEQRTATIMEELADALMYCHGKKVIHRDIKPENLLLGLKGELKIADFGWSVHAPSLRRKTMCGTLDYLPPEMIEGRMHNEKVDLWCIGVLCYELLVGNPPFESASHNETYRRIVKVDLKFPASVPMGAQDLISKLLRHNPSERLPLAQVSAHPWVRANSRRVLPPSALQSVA

[17] = target: Insulin receptor (Homo sapiens, UniProt P06213); assay: Inhibition of human recombinant INS-R
[18] = target: T4, NUAK family SNF1-like kinase 1 (Homo sapiens, UniProt O60285); assay: Inhibition of human recombinant ARK5
T4 sequence (O60285 whole entry): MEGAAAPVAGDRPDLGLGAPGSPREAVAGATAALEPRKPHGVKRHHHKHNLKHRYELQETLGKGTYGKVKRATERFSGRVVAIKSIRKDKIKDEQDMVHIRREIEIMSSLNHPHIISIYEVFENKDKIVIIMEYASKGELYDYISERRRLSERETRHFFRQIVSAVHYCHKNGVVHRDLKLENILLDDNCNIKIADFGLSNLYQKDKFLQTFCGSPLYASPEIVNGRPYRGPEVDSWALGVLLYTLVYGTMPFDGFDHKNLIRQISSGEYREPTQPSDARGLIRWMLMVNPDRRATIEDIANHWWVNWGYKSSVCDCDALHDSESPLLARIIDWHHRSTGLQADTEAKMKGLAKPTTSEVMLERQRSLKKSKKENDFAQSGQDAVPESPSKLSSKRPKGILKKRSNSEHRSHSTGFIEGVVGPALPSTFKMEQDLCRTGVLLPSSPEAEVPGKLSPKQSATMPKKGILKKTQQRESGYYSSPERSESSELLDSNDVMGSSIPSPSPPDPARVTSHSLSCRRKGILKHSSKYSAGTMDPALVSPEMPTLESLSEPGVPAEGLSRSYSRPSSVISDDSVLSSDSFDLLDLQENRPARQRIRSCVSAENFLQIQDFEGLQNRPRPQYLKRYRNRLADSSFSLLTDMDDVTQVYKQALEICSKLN
Method in brief: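 Human ARK5 made in Sf9 cells by baculovirus (GST- or His-tagged, affinity-purified) and read by autophosphorylation in a 33PanQinase radiometric assay. Buffer: 60 mM HEPES-NaOH pH 7.5, 3 mM MgCl2, 3 mM MnCl2, 3 µM orthovanadate, 1.2 mM DTT, PEG20000 and 1 µM [γ-33P]ATP.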

Structure (SMILES)	IC50 [1]	IC50 [2]	IC50 [3]	IC50 [4]	IC50 [5]	IC50 [6]	IC50 [7]	IC50 [8]	inhibition [9]	further results
COc1cc(C2=C(c3c[nH]c4ccccc34)C(O)NC2=O)cc(OC)c1OC (stereo not given)	44 µM	3.4 µM	5.9 µM							
COc1cc(C2=C(c3c[nH]c4ccccc34)C(=O)NC2=O)cc(OC)c1OC [MALEIMIDE]									81%	Activity [10]: 0.48; Activity [11]: 22.4%
COc1ccc(C2=C(c3cn(C)c4ccccc34)C(=O)NC2)cc1	14 µM	18 µM	31 µM	46 µM		39 µM		48 µM		IC50 [18]: 3.6 µM
COc1cc(C2=C(c3cn(CC4COC(C)(C)O4)c4ccccc34)CNC2=O)cc(OC)c1OC (stereo not given)		3.2 µM	8 µM	23 µM				31 µM		

Second part, led by results:

IC50 [1]	IC50 [2]	IC50 [3]	IC50 [4]	IC50 [5]	IC50 [6]	IC50 [7]	IC50 [8]	Structure (SMILES)	inhibition [9]	further results
	3.6 µM	5.3 µM	35 µM	28 µM	40 µM	29 µM	24 µM	CCOCn1cc(C2=C(c3cc(OC)c(OC)c(OC)c3)C(=O)NC2)c2ccccc21		
25 µM	3.2 µM	2.3 µM		35 µM			25 µM	COCn1cc(C2=C(c3cc(OC)c(OC)c(OC)c3)C(=O)NC2)c2ccccc21	42%	
	2.5 µM	1.5 µM	9 µM	43 µM		6.5 µM	1.7 µM	COc1cc(C2=C(c3cn(COc4ccccc4)c4ccccc34)CNC2=O)cc(OC)c1OC	41%	IC50 [12]: 37 µM; IC50 [13]: 40 µM; IC50 [14]: 20 µM; IC50 [15]: 44 µM; IC50 [16]: 20 µM; IC50 [17]: 44 µM
	5.3 µM	5.2 µM	44 µM	27 µM	29 µM	33 µM	11 µM	COc1cc(C2=C(c3cn(COC(C)C)c4ccccc34)CNC2=O)cc(OC)c1OC		
